Data as given in ChEMBL document CHEMBL5058577, “EUbOPEN Chemogenomics Library 2 (Multiplex)” (2022).

System: HEK-293T
Test: Multiplex assay against HEK293T
Format: toxicity, cell-based
Conditions: human
In short: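 Compound was added to live cells that had been stained at seeding with Hoechst33342, BioTracker Green Microtubule Cytoskeleton Dye, MitoTracker Red and Annexin V Alexa Fluor 680, and imaging followed on a CQ1 microscope at 37°C and 5% CO2. CellPathfinder machine-learning gating divided cells into Hoechst high-intensity objects or normal cells, normal cells into healthy, pyknosed or fragmented nuclei, and pyknosed cells into mitotic or apoptotic. Tubulin, mitochondrial-mass and membrane-permeability phenotypes are per cents of healthy-nucleus cells.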

[1] = 12 h, 1 µM, compound concentration 1 uM, replicate 1
[2] = 12 h, 1 µM, compound concentration 1 uM, replicate 2
[3] = 12 h, 10 µM, compound concentration 10 uM, replicate 1
[4] = 12 h, 10 µM, compound concentration 10 uM, replicate 2
[5] = 24 h, 1 µM, compound concentration 1 uM, replicate 1
[6] = 24 h, 1 µM, compound concentration 1 uM, replicate 2
[7] = 24 h, 10 µM, compound concentration 10 uM, replicate 1
[8] = 24 h, 10 µM, compound concentration 10 uM, replicate 2
[9] = 48 h, 1 µM, compound concentration 1 uM, replicate 1
[10] = 48 h, 1 µM, compound concentration 1 uM, replicate 2
[11] = 48 h, 10 µM, compound concentration 10 uM, replicate 1
[12] = 48 h, 10 µM, compound concentration 10 uM, replicate 2

Question: How did the “Population Apoptotic (%)” value [1] turn out when `COc1c(Nc2ccc(S(C)(=O)=O)nc2C)ncnc1OC1CCN(C(=O)OC(C)C)CC1` [ADP-597] was run?
Answer: 29%

Question: What about the “Population Fragmented Nuclei (%)” value [1] of the same compound?
Answer: 5%

Question: And the “Population Healthy Nuclei (%)” value [1]?
Answer: 78%

Question: And the “Population Hoechst High Intensity Objects (%)” value [1]?
Answer: 6%

Question: What about the “Population Membrane Permeable-Phenotype (%)” value [1] of the same compound?
Answer: 0%

Question: What about the “Population Mitochondria Different-Phenotype (%)” value [1] of the same compound?
Answer: 47%

Question: And the “Population Mitotic Cells (%)” value [1]?
Answer: 70%

Question: And the “Population Normal (%)” value [1]?
Answer: 93%

Question: And the “Population Pyknosed Nuclei (%)” value [1]?
Answer: 16%

Question: And the “Population Tubulin-Different-Phenotype (%)” value [1]?
Answer: 36%

Question: And the “Total Cell Count” value [1]?
Answer: 430

Question: What about the “Population Apoptotic (%)” value [2] of the same compound?
Answer: 38%

Question: What about the “Population Fragmented Nuclei (%)” value [2] of the same compound?
Answer: 4%

Question: What about the “Population Healthy Nuclei (%)” value [2] of the same compound?
Answer: 80%

Question: What about the “Population Hoechst High Intensity Objects (%)” value [2] of the same compound?
Answer: 3%

Question: And the “Population Mitochondria Different-Phenotype (%)” value [2]?
Answer: 62%

Question: What about the “Population Mitotic Cells (%)” value [2] of the same compound?
Answer: 62%

Question: And the “Population Normal (%)” value [2]?
Answer: 96%

Question: And the “Population Pyknosed Nuclei (%)” value [2]?
Answer: 14%

Question: What about the “Population Tubulin-Different-Phenotype (%)” value [2] of the same compound?
Answer: 25%

Question: And the “Total Cell Count” value [2]?
Answer: 347

Question: What about the “Population Apoptotic (%)” value [3] of the same compound?
Answer: 47%

Question: And the “Population Fragmented Nuclei (%)” value [3]?
Answer: 7%

Question: And the “Population Healthy Nuclei (%)” value [3]?
Answer: 75%

Question: And the “Population Hoechst High Intensity Objects (%)” value [3]?
Answer: 8%

Question: What about the “Population Membrane Permeable-Phenotype (%)” value [3] of the same compound?
Answer: 0%

Question: What about the “Population Mitochondria Different-Phenotype (%)” value [3] of the same compound?
Answer: 70%

Question: And the “Population Mitotic Cells (%)” value [3]?
Answer: 52%

Question: And the “Population Normal (%)” value [3]?
Answer: 91%

Question: And the “Population Pyknosed Nuclei (%)” value [3]?
Answer: 17%

Question: What about the “Population Tubulin-Different-Phenotype (%)” value [3] of the same compound?
Answer: 44%

Question: And the “Total Cell Count” value [3]?
Answer: 302

Question: What about the “Population Healthy Nuclei (%)” value [4] of the same compound?
Answer: 72%

Question: What about the “Population Hoechst High Intensity Objects (%)” value [4] of the same compound?
Answer: 25%

Question: And the “Population Mitochondria Different-Phenotype (%)” value [4]?
Answer: 71%

Question: What about the “Population Normal (%)” value [4] of the same compound?
Answer: 74%

Question: What about the “Population Pyknosed Nuclei (%)” value [4] of the same compound?
Answer: 20%

Question: What about the “Population Tubulin-Different-Phenotype (%)” value [4] of the same compound?
Answer: 36%

Question: And the “Total Cell Count” value [4]?
Answer: 238

Question: What about the “Population Apoptotic (%)” value [5] of the same compound?
Answer: 23%

Question: And the “Population Fragmented Nuclei (%)” value [5]?
Answer: 7%

Question: What about the “Population Healthy Nuclei (%)” value [5] of the same compound?
Answer: 81%

Question: What about the “Population Hoechst High Intensity Objects (%)” value [5] of the same compound?
Answer: 2%

Question: And the “Population Membrane Permeable-Phenotype (%)” value [5]?
Answer: 0%

Question: What about the “Population Mitochondria Different-Phenotype (%)” value [5] of the same compound?
Answer: 20%

Question: What about the “Population Mitotic Cells (%)” value [5] of the same compound?
Answer: 76%

Question: What about the “Population Normal (%)” value [5] of the same compound?
Answer: 97%

Question: What about the “Population Pyknosed Nuclei (%)” value [5] of the same compound?
Answer: 11%

Question: What about the “Population Tubulin-Different-Phenotype (%)” value [5] of the same compound?
Answer: 16%

Question: And the “Total Cell Count” value [5]?
Answer: 587

Question: What about the “Population Apoptotic (%)” value [6] of the same compound?
Answer: 30%

Question: And the “Population Fragmented Nuclei (%)” value [6]?
Answer: 6%

Question: What about the “Population Healthy Nuclei (%)” value [6] of the same compound?
Answer: 84%

Question: And the “Population Hoechst High Intensity Objects (%)” value [6]?
Answer: 3%

Question: And the “Population Membrane Permeable-Phenotype (%)” value [6]?
Answer: 1%

Question: What about the “Population Mitochondria Different-Phenotype (%)” value [6] of the same compound?
Answer: 34%

Question: And the “Population Mitotic Cells (%)” value [6]?
Answer: 69%

Question: And the “Population Normal (%)” value [6]?
Answer: 96%

Question: And the “Population Pyknosed Nuclei (%)” value [6]?
Answer: 9%

Question: What about the “Population Tubulin-Different-Phenotype (%)” value [6] of the same compound?
Answer: 15%

Question: What about the “Total Cell Count” value [6] of the same compound?
Answer: 447

Question: What about the “Population Apoptotic (%)” value [7] of the same compound?
Answer: 44%

Question: What about the “Population Fragmented Nuclei (%)” value [7] of the same compound?
Answer: 9%

Question: What about the “Population Healthy Nuclei (%)” value [7] of the same compound?
Answer: 74%

Question: What about the “Population Hoechst High Intensity Objects (%)” value [7] of the same compound?
Answer: 7%

Question: What about the “Population Membrane Permeable-Phenotype (%)” value [7] of the same compound?
Answer: 0%

Question: And the “Population Mitochondria Different-Phenotype (%)” value [7]?
Answer: 58%

Question: And the “Population Mitotic Cells (%)” value [7]?
Answer: 55%

Question: What about the “Population Normal (%)” value [7] of the same compound?
Answer: 92%

Question: What about the “Population Pyknosed Nuclei (%)” value [7] of the same compound?
Answer: 15%

Question: What about the “Population Tubulin-Different-Phenotype (%)” value [7] of the same compound?
Answer: 38%

Question: What about the “Total Cell Count” value [7] of the same compound?
Answer: 355

Question: And the “Population Apoptotic (%)” value [8]?
Answer: 63%

Question: What about the “Population Fragmented Nuclei (%)” value [8] of the same compound?
Answer: 11%

Question: What about the “Population Healthy Nuclei (%)” value [8] of the same compound?
Answer: 71%

Question: And the “Population Hoechst High Intensity Objects (%)” value [8]?
Answer: 21%

Question: What about the “Population Mitochondria Different-Phenotype (%)” value [8] of the same compound?
Answer: 54%

Question: What about the “Population Mitotic Cells (%)” value [8] of the same compound?
Answer: 36%

Question: And the “Population Normal (%)” value [8]?
Answer: 78%

Question: What about the “Population Pyknosed Nuclei (%)” value [8] of the same compound?
Answer: 17%

Question: What about the “Population Tubulin-Different-Phenotype (%)” value [8] of the same compound?
Answer: 25%

Question: What about the “Total Cell Count” value [8] of the same compound?
Answer: 300

Question: And the “Population Apoptotic (%)” value [9]?
Answer: 25%

Question: And the “Population Fragmented Nuclei (%)” value [9]?
Answer: 13%

Question: What about the “Population Healthy Nuclei (%)” value [9] of the same compound?
Answer: 78%

Question: What about the “Population Hoechst High Intensity Objects (%)” value [9] of the same compound?
Answer: 2%

Question: And the “Population Membrane Permeable-Phenotype (%)” value [9]?
Answer: 0%

Question: What about the “Population Mitochondria Different-Phenotype (%)” value [9] of the same compound?
Answer: 18%

Question: And the “Population Mitotic Cells (%)” value [9]?
Answer: 75%

Question: What about the “Population Normal (%)” value [9] of the same compound?
Answer: 97%

Question: And the “Population Pyknosed Nuclei (%)” value [9]?
Answer: 8%

Question: And the “Population Tubulin-Different-Phenotype (%)” value [9]?
Answer: 13%

Question: And the “Total Cell Count” value [9]?
Answer: 924

Question: What about the “Population Apoptotic (%)” value [10] of the same compound?
Answer: 36%

Question: What about the “Population Healthy Nuclei (%)” value [10] of the same compound?
Answer: 77%

Question: And the “Population Hoechst High Intensity Objects (%)” value [10]?
Answer: 5%

Question: What about the “Population Membrane Permeable-Phenotype (%)” value [10] of the same compound?
Answer: 1%

Question: What about the “Population Mitochondria Different-Phenotype (%)” value [10] of the same compound?
Answer: 23%

Question: What about the “Population Mitotic Cells (%)” value [10] of the same compound?
Answer: 63%

Question: And the “Population Normal (%)” value [10]?
Answer: 94%

Question: And the “Population Pyknosed Nuclei (%)” value [10]?
Answer: 9%

Question: What about the “Population Tubulin-Different-Phenotype (%)” value [10] of the same compound?
Answer: 14%

Question: And the “Total Cell Count” value [10]?
Answer: 590

Question: What about the “Population Apoptotic (%)” value [11] of the same compound?
Answer: 35%

Question: What about the “Population Fragmented Nuclei (%)” value [11] of the same compound?
Answer: 15%

Question: And the “Population Healthy Nuclei (%)” value [11]?
Answer: 73%

Question: What about the “Population Hoechst High Intensity Objects (%)” value [11] of the same compound?
Answer: 4%

Question: What about the “Population Membrane Permeable-Phenotype (%)” value [11] of the same compound?
Answer: 0%

Question: What about the “Population Mitochondria Different-Phenotype (%)” value [11] of the same compound?
Answer: 38%

Question: What about the “Population Mitotic Cells (%)” value [11] of the same compound?
Answer: 64%

Question: What about the “Population Normal (%)” value [11] of the same compound?
Answer: 95%

Question: And the “Population Pyknosed Nuclei (%)” value [11]?
Answer: 11%

Question: What about the “Population Tubulin-Different-Phenotype (%)” value [11] of the same compound?
Answer: 23%

Question: What about the “Total Cell Count” value [11] of the same compound?
Answer: 494

Question: And the “Population Apoptotic (%)” value [12]?
Answer: 43%

Question: What about the “Population Fragmented Nuclei (%)” value [12] of the same compound?
Answer: 13%

Question: And the “Population Hoechst High Intensity Objects (%)” value [12]?
Answer: 10%

Question: What about the “Population Mitochondria Different-Phenotype (%)” value [12] of the same compound?
Answer: 32%

Question: And the “Population Mitotic Cells (%)” value [12]?
Answer: 56%

Question: What about the “Population Normal (%)” value [12] of the same compound?
Answer: 89%

Question: And the “Population Pyknosed Nuclei (%)” value [12]?
Answer: 12%

Question: And the “Population Tubulin-Different-Phenotype (%)” value [12]?
Answer: 18%

Question: And the “Total Cell Count” value [12]?
Answer: 392
